Data published in ChEMBL document CHEMBL3997823, “New homoisoflavonoid analogues protect cells by regulating autophagy” (Bioorg Med Chem Lett, 2017).
Active and inactive are the calls of the source. The calls are words filed in the database; no cut-off is given here.

Tested on: SH-SY5Y
Experiment: Neuroprotective activity against MPP+-induced injury in human SH-SY5Y cells assessed as cell viability at 5 uM preincubated for 16 hrs followed by MPP+ addition measured after 8 hrs (reference value: 40.71 to 55.85%)
Type: functional
Details: read-out: Activity
`COc1cc(OC)c2c(=O)c(Cc3ccc(Cl)c(Cl)c3)coc2c1` gave a viability at 5 µM of 62.4%.
For `COc1ccc(Cc2coc3cc(OC(=O)N(C)C)cc(O)c3c2=O)cc1`, the viability at 5 µM was 42.5%.
With `COc1ccc(Cc2coc3cc(O)cc(O)c3c2=O)cc1OC` the viability at 5 µM was 60.3%.
In the case of `COc1ccccc1Cc1coc2cc(O)ccc2c1=O`, the viability at 5 µM is reported as 38.1%.
With `COc1cc(OC)c(OC)cc1Cc1coc2cc(O)cc(O)c2c1=O` the viability at 5 µM was 62.1%.
Work on `COc1cc(OC)c2c(=O)c(Cc3cccs3)coc2c1` yielded a viability at 5 µM of 37.8%.

Tested on: H9c2
Experiment: Cardioprotective activity against H2O2-induced injury in […] H9C2 cells assessed as increase in cell viability preincubated for 24 hrs followed by H2O2 addition measured after 24 hrs by MTT assay
Type: functional, cell-based
Details: Rattus norvegicus
Summary of the method: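 H9c2 cardiomyocytes injured with H2O2; cell viability read-out, with diazoxide as positive control.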
`COc1cc(OC)c(OC)cc1Cc1coc2cc(O)cc(O)c2c1=O` gave an EC50 of 15.7 µM.

Tested on: SH-SY5Y
Experiment: Neuroprotective activity against MPP+-induced injury in human SH-SY5Y cells assessed as cell viability at 50 uM preincubated for 16 hrs followed by MPP+ addition measured after 8 hrs (reference value: 40.71 to 55.85%)
Type: functional
Details: read-out: Activity
`COc1cc(OC)c2c(=O)c(Cc3ccc(Cl)c(Cl)c3)coc2c1` gave a viability at 50 µM of 48.9%.
For `COc1ccc(Cc2coc3cc(OC(=O)N(C)C)cc(O)c3c2=O)cc1`, the viability at 50 µM was 35.5%.
In the case of `COc1ccc(Cc2coc3cc(O)cc(O)c3c2=O)cc1OC`, the viability at 50 µM is reported as 60.9%.
For `COc1ccccc1Cc1coc2cc(O)ccc2c1=O`, the viability at 50 µM was 37.5%.
In the case of `COc1cc(OC)c(OC)cc1Cc1coc2cc(O)cc(O)c2c1=O`, the viability at 50 µM is reported as 48.4%.
Work on `COc1cc(OC)c2c(=O)c(Cc3cccs3)coc2c1` yielded a viability at 50 µM of 42.2%.

Tested on: not listed separately
Experiment: Cytotoxicity against human SH-SY5Y cells assessed as inhibition of cell growth at 50 uM after 72 hrs by MTT assay relative to control
Type: cell-based
Details: not given
`COc1cc(OC)c(OC)cc1Cc1coc2cc(O)cc(O)c2c1=O` gave an inhibition at 72 h, 50 µM of 15.3%.

Tested on: not listed separately
Experiment: Cytotoxicity against human MCF7 cells assessed as inhibition of cell growth at 50 uM after 72 hrs by MTT assay relative to control
Type: cell-based
Details: not given
`COc1cc(OC)c(OC)cc1Cc1coc2cc(O)cc(O)c2c1=O` gave an inhibition at 72 h, 50 µM of 49.5%.

Tested on: SH-SY5Y
Experiment: Induction of autophagy in human SH-SY5Y cells transfected with GFP-LC3 at 5 uM by MDC staining-based fluorescence microscopic method
Type: functional, cell-based
Details: not given
In the case of `COc1cc(OC)c2c(=O)c(Cc3ccc(Cl)c(Cl)c3)coc2c1`, the Activity is reported as “Active”.
In the case of `COc1ccc(Cc2coc3cc(O)cc(O)c3c2=O)cc1OC`, the Activity is reported as “Active”.

Tested on: SH-SY5Y
Experiment: Induction of autophagy in human SH-SY5Y cells at 12.5 to 50 uM after 24 by MDC staining-based flow cytometric method
Type: functional, cell-based
Details: not given
Summary of the method: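 SH-SY5Y cells were treated with compound for the indicated times, then stained with monodansylcadaverine. The MDC-positive cell ratio was measured by flow cytometry as the quantitative autophagy read-out.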
In the case of `COc1ccc(Cc2coc3cc(O)cc(O)c3c2=O)cc1OC`, the Activity is reported as “Active”.

Tested on: H9c2
Experiment: Cardioprotective activity against H2O2-induced injury in rat H9C2 cells assessed as increase in cell viability preincubated for 24 hrs followed by H2O2 addition measured after 24 hrs by MTT assay
Details: not given
`COc1ccc(Cc2coc3cc(O)ccc3c2=O)cc1` showed an EC50 of 32.1 µM.
For `COc1cc(OC)c2c(=O)c(Cc3ccc(Cl)c(Cl)c3)coc2c1`, the EC50 was 23.8 µM.
With `COc1cc(OC)c2c(=O)c(Cc3ccc(C(F)(F)F)cc3)coc2c1` the EC50 was > 100 µM.
`O=c1c(Cc2ccc(C(F)(F)F)cc2)coc2cc(O)cc(O)c12` gave an EC50 of 12.7 µM.
For `COc1ccc(Cc2coc3cc(OCC=C(C)C)cc(O)c3c2=O)cc1`, the EC50 was > 100 µM.
With `COc1ccc(Cc2coc3cc(OCCCCCl)cc(O)c3c2=O)cc1` the EC50 was > 100 µM.
With `COc1ccc(Cc2coc3cccc(O)c3c2=O)cc1` the EC50 was > 100 µM.
In the case of `COc1ccccc1Cc1coc2cc(O)cc(O)c2c1=O`, the EC50 is reported as 24.4 µM.
For `COc1ccc(Cc2coc3cc(O)cc(O)c3c2=O)cc1`, the EC50 was > 100 µM.
In the case of `COc1cccc(Cc2coc3cc(O)cc(O)c3c2=O)c1`, the EC50 is reported as > 100 µM.
`COc1ccc(Cc2coc3cc(OC(=O)N(C)C)cc(O)c3c2=O)cc1` showed an EC50 of 19.9 µM.
With `COc1ccc(Cc2coc3cc(OC)cc(OC)c3c2=O)cc1` the EC50 was > 100 µM.
In the case of `COc1ccccc1Cc1coc2cccc(O)c2c1=O`, the EC50 is reported as > 100 µM.
For `COc1ccc(Cc2coc3cc(OC(C)=O)cc(O)c3c2=O)cc1`, the EC50 was > 100 µM.
Compound `COc1ccc(Cc2coc3cc(O)cc(O)c3c2=O)cc1OC` has an EC50 of 12.1 µM.
For `COc1ccc(Cc2coc3cc(OCCCl)cc(O)c3c2=O)cc1`, the EC50 was > 100 µM.
For `CCC(=O)Oc1cc(O)c2c(=O)c(Cc3ccc(OC)cc3)coc2c1`, the EC50 was > 100 µM.
With `COc1ccccc1Cc1coc2cc(O)ccc2c1=O` the EC50 was 12.7 µM.
`COc1cc(OC)c2c(=O)c(Cc3cccs3)coc2c1` showed an EC50 of 74.3 µM.
